Measured values from different studies.
Each line is one published result; the experiments were not run side by side.
Sample: plasma
Route: oral

| Structure (SMILES) | host | dose | bioavailability [%] |
| --- | --- | --- | --- |
| CC(/C=C/C=C(\C)C(=O)O)=C\C=C\C=C(C)\C=C\C=C(/C)C(=O)O | female Wistar rat | 20 mg/kg | 55 to 66 |
| Cc1c(C(=O)O)ccc2c3n(nc12)[C@@H]1[C@H](C3)N(CC2CC2)[C@@]2(C(=O)Nc3cc(Cl)ccc32)[C@H]1c1cccc(Cl)c1F | male rat | 2 mg/kg | 55 |
| O=C(C=Cc1ccccc1)Nc1cc(-c2ccnc(N3CCC(O)CC3)c2)ccn1 | female Sprague-Dawley rat | 50 mg/kg | ~38.5 |
| CC(=Nc1ccc(N=Cc2cnccn2)cc1)N(C)C | male Sprague-Dawley rat | 200 mg/kg | 12 |
| CC(=O)CC(=O)C1CC(C)C(=O)C1=O (stereo not shown) | male Sprague-Dawley rat | 100 mg/kg | 100 |
| N#C[C@@]12C[C@@H]1[C@@H](n1cnc3c(N[C@@H](C4CCC4)C4CC4)nc(I)nc31)[C@H](O)[C@@H]2O | male Wistar rat | 1 mg/kg | 7.18 |
| CC1(CN)CCN(c2cnc3c(Sc4ccncc4Cl)n[nH]c3n2)CC1 | male Sprague-Dawley rat | 10 mg/kg | 42.5 |
| CN1Cc2c(N)cccc2C(=O)N1C1CCC(=O)NC1=O (stereo not shown) | male Sprague-Dawley rat | 3 mg/kg | 82.5 |
| Nc1ccc(/C=C/C(=O)NCc2cc3cc(-c4ccc(C(=O)N5CCC(F)(F)CC5)cc4)cc(-c4ccc(F)cc4)c3o2)cn1 | rat | 3 mg/kg | 19.6 |
| O=C1CC[C@H](N2Cc3cc(N4CCN(CC5CCN(c6ccc([C@@H]7c8ccc(O)cc8CC[C@@H]7c7ccccc7)cc6)CC5)CC4)ccc3C2=O)C(=O)N1 | female Sprague-Dawley rat | 20 mg/kg | 24.2 |
